Test results from ChEMBL document CHEMBL2331191, “Design and synthesis of novel 1,2,3-triazole-dithiocarbamate hybrids as potential anticancer agents” (Eur J Med Chem, 2013).
pIC50: −log10 of the molar value.

Legend:
[1] = test system: MGC-803; experiment: Cell cycle arrest in human MGC803 cells assessed as accumulation at G2/M phase at 0.25 to 1 umol/L by propidium iodide staining-based flow cytometric analysis; assay type: functional; details: TDE = time-dependent effect
[2] = test system: MGC-803; experiment: Induction of apoptosis in human MGC803 cells assessed as live cells at 0.25 umol/L after 12 hrs by annexin-V-FITC/propidium iodide staining-based flow cytometric analysis (reference value: 88.9%); assay type: functional
How it was run: (§1)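 MGC-803 cells were plated at 5.0×10^4 cells/mL, held 12 h at 37 °C, then given complete medium (blank) or compound at 0, 0.25, 0.5 or 1.0 µmol/L for 12 h. Quadrants: live (annexin−/PI−), early apoptotic (annexin+/PI−), late apoptotic (annexin+/PI+), damaged (annexin−/PI+).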

[3] = test system: MGC-803; experiment: Cell cycle arrest in human MGC803 cells assessed as accumulation at G0/G1 phase at 1 umol/L after 12 hrs by propidium iodide staining-based flow cytometric analysis (reference value: 39.17%); assay type: functional
[4] = test system: MGC-803; experiment: Cell cycle arrest in human MGC803 cells assessed as accumulation at G0/G1 phase at 1 umol/L after 24 hrs by propidium iodide staining-based flow cytometric analysis (reference value: 43.68%); assay type: functional
[5] = test system: MGC-803; experiment: Cell cycle arrest in human MGC803 cells assessed as accumulation at S phase at 1 umol/L after 24 hrs by propidium iodide staining-based flow cytometric analysis (reference value: 39.56%); assay type: functional
[6] = test system: MGC-803; experiment: Induction of apoptosis in human MGC803 cells assessed as late apoptotic cells at 1 umol/L after 12 hrs by annexin-V-FITC/propidium iodide staining-based flow cytometric analysis (reference value: 5.5%); assay type: functional; how it was run: as §1
[7] = test system: MGC-803; experiment: Induction of apoptosis in human MGC803 cells assessed as early apoptotic cells at 0.5 umol/L after 12 hrs by annexin-V-FITC/propidium iodide staining-based flow cytometric analysis (reference value: 3.7%); assay type: functional; how it was run: as §1
[8] = test system: MGC-803; experiment: Induction of apoptosis in human MGC803 cells assessed as late apoptotic cells at 0.25 umol/L after 12 hrs by annexin-V-FITC/propidium iodide staining-based flow cytometric analysis (reference value: 5.5%); assay type: functional; how it was run: as §1
[9] = test system: MGC-803; experiment: Cell cycle arrest in human MGC803 cells assessed as accumulation at G0/G1 phase at 0.5 umol/L after 24 hrs by propidium iodide staining-based flow cytometric analysis (reference value: 43.68%); assay type: functional
[10] = test system: MGC-803; experiment: Cell cycle arrest in human MGC803 cells assessed as accumulation at G0/G1 phase at 0.25 umol/L after 12 hrs by propidium iodide staining-based flow cytometric analysis (reference value: 39.17%); assay type: functional
[11] = test system: MGC-803; experiment: Cell cycle arrest in human MGC803 cells assessed as accumulation at G2/M phase at 0.25 umol/L after 12 hrs by propidium iodide staining-based flow cytometric analysis (reference value: 17.59%); assay type: functional
[12] = test system: MGC-803; experiment: Cell cycle arrest in human MGC803 cells assessed as accumulation at G0/G1 phase at 0.5 umol/L after 12 hrs by propidium iodide staining-based flow cytometric analysis (reference value: 39.17%); assay type: functional
[13] = test system: MGC-803; experiment: Induction of apoptosis in human MGC803 cells after 12 hrs by annexin-V-FITC/propidium iodide staining-based flow cytometric analysis; assay type: functional, cell-based; how it was run: as §1
[14] = test system: MGC-803; experiment: Induction of apoptosis in human MGC803 cells assessed as damaged cells at 0.5 umol/L after 12 hrs by annexin-V-FITC/propidium iodide staining-based flow cytometric analysis (reference value: 1.9%); assay type: functional; how it was run: as §1
[15] = test system: MGC-803; experiment: Induction of apoptosis in human MGC803 cells assessed as live cells at 0.5 umol/L after 12 hrs by annexin-V-FITC/propidium iodide staining-based flow cytometric analysis (reference value: 88.9%); assay type: functional; how it was run: as §1
[16] = test system: MGC-803; experiment: Cell cycle arrest in human MGC803 cells assessed as accumulation at G2/M phase at 0.5 umol/L after 24 hrs by propidium iodide staining-based flow cytometric analysis (reference value: 15.12%); assay type: functional
[17] = test system: MGC-803; experiment: Induction of apoptosis in human MGC803 cells assessed as damaged cells at 0.25 umol/L after 12 hrs by annexin-V-FITC/propidium iodide staining-based flow cytometric analysis (reference value: 1.9%); assay type: functional; how it was run: as §1
[18] = test system: MGC-803; experiment: Induction of apoptosis in human MGC803 cells assessed as late apoptotic cells at 0.5 umol/L after 12 hrs by annexin-V-FITC/propidium iodide staining-based flow cytometric analysis (reference value: 5.5%); assay type: functional; how it was run: as §1
[19] = test system: MGC-803; experiment: Cell cycle arrest in human MGC803 cells assessed as accumulation at G2/M phase at 1 umol/L after 12 hrs by propidium iodide staining-based flow cytometric analysis (reference value: 17.59%); assay type: functional
[20] = test system: MGC-803; experiment: Cell cycle arrest in human MGC803 cells assessed as accumulation at G2/M phase after 12 to 24 hrs by propidium iodide staining-based flow cytometric analysis; assay type: functional
[21] = test system: MGC-803; experiment: Cell cycle arrest in human MGC803 cells assessed as accumulation at S phase at 0.5 umol/L after 12 hrs by propidium iodide staining-based flow cytometric analysis (reference value: 41.43%); assay type: functional
[22] = test system: MGC-803; experiment: Induction of apoptosis in human MGC803 cells assessed as early apoptotic cells at 1 umol/L after 12 hrs by annexin-V-FITC/propidium iodide staining-based flow cytometric analysis (reference value: 3.7%); assay type: functional; how it was run: as §1
[23] = test system: MGC-803; experiment: Cell cycle arrest in human MGC803 cells assessed as accumulation at G2/M phase at 0.5 umol/L after 12 hrs by propidium iodide staining-based flow cytometric analysis (reference value: 17.59%); assay type: functional
[24] = test system: MGC-803; experiment: Cell cycle arrest in human MGC803 cells assessed as accumulation at G2/M phase at 0.25 umol/L after 24 hrs by propidium iodide staining-based flow cytometric analysis (reference value: 15.12%); assay type: functional
[25] = test system: MGC-803; experiment: Induction of apoptosis in human MGC803 cells assessed as live cells at 1 umol/L after 12 hrs by annexin-V-FITC/propidium iodide staining-based flow cytometric analysis (reference value: 88.9%); assay type: functional; how it was run: as §1
[26] = test system: MGC-803; experiment: Cell cycle arrest in human MGC803 cells assessed as accumulation at S phase at 1 umol/L after 12 hrs by propidium iodide staining-based flow cytometric analysis (reference value: 41.43%); assay type: functional
[27] = test system: MGC-803; experiment: Cytotoxicity against human MGC803 cells assessed as growth inhibition after 72 hrs by MTT assay; assay type: functional, cell-based; details: MGC-803, 72 h
How it was run: (§2)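 Exponentially growing cells were seeded at 5×10^3 per well and held 24 h at 37 °C. Medium was then replaced with fresh medium containing a range of concentrations, and cells were exposed for 72 h. MTT (5 mg/mL) was added for 4 h at 37 °C, formazan was dissolved in DMSO and A570 was read. Triplicate wells per concentration, three experiments. IC50 was taken from dose–response curves of inhibition ratio.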

[28] = test system: MGC-803; experiment: Ratio of 5-fluorouracil IC50 to compound IC50 for growth inhibition of human MGC803 cells; assay type: functional
How it was run: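 The IC50 ratio uses MGC-803 values from the 72 h MTT assay: cells seeded at 5×10^3 per well, compound exposure 72 h, MTT 4 h at 37 °C, A570 read after DMSO solubilization. Triplicate wells, three experiments. IC50 values were taken from dose–response curves, with 5-fluorouracil as the reference.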

[29] = test system: MGC-803; experiment: Induction of apoptosis in human MGC803 cells assessed as early apoptotic cells at 0.25 umol/L after 12 hrs by annexin-V-FITC/propidium iodide staining-based flow cytometric analysis (reference value: 3.7%); assay type: functional; how it was run: as §1
[30] = test system: MGC-803; experiment: Cell cycle arrest in human MGC803 cells assessed as accumulation at S phase at 0.25 umol/L after 12 hrs by propidium iodide staining-based flow cytometric analysis (reference value: 41.43%); assay type: functional
[31] = Cytotoxicity against human EC109 cells assessed as growth inhibition after 72 hrs by MTT assay; assay type: functional, cell-based; details: ECa-109, 72 h; how it was run: as §2
[32] = test system: MGC-803; experiment: Cell cycle arrest in human MGC803 cells assessed as accumulation at S phase at 0.5 umol/L after 24 hrs by propidium iodide staining-based flow cytometric analysis (reference value: 39.56%); assay type: functional
[33] = test system: MCF7; experiment: Cytotoxicity against human MCF7 cells assessed as growth inhibition after 72 hrs by MTT assay; assay type: functional, cell-based; details: MCF7, 72 h; how it was run: as §2
[34] = test system: MGC-803; experiment: Cell cycle arrest in human MGC803 cells assessed as accumulation at G2/M phase at 1 umol/L after 24 hrs by propidium iodide staining-based flow cytometric analysis (reference value: 15.12%); assay type: functional
[35] = test system: MGC-803; experiment: Cell cycle arrest in human MGC803 cells assessed as accumulation at S phase at 0.25 umol/L after 24 hrs by propidium iodide staining-based flow cytometric analysis (reference value: 39.56%); assay type: functional
[36] = test system: MGC-803; experiment: Induction of apoptosis in human MGC803 cells assessed as damaged cells at 1 umol/L after 12 hrs by annexin-V-FITC/propidium iodide staining-based flow cytometric analysis (reference value: 1.9%); assay type: functional; how it was run: as §1
[37] = test system: MGC-803; experiment: Cell cycle arrest in human MGC803 cells assessed as accumulation at G0/G1 phase at 0.25 umol/L after 24 hrs by propidium iodide staining-based flow cytometric analysis (reference value: 43.68%); assay type: functional
[38] = test system: PC-3; experiment: Cytotoxicity against human PC3 cells assessed as growth inhibition after 72 hrs by MTT assay; assay type: functional, cell-based; details: PC-3, 72 h; how it was run: as §2

Compound: CC(C)(C)OC(=O)N1CCN(C(=S)SCc2cn(Cc3ccccc3Cl)nn2)CC1
- Activity [1]: tde
- Activity [2]: 84.8%
- Activity [3]: 11.95%
- Activity [4]: 1.62%
- Activity [5]: 10.67%
- Activity [6]: 8.1%
- Activity [7]: 14.6%
- Activity [8]: 5.5%
- Activity [9]: 9.13%
- Activity [10]: 38.7%
- Activity [11]: 22.2%
- Activity [12]: 30.04%
- Activity [13]: Dose-dependent effect
- Activity [14]: 2.9%
- Activity [15]: 74.1%
- Activity [16]: 68.1%
- Activity [17]: 1.9%
- Activity [18]: 8.4%
- Activity [19]: 64.1%
- Activity [20]: Dose-dependent effect
- Activity [21]: 36.01%
- Activity [22]: 35.1%
- Activity [23]: 34.29%
- Activity [24]: 38.75%
- Activity [25]: 54.6%
- Activity [26]: 30.36%
- pIC50 [27]: 6.31
- Ratio IC50 [28]: 14
- Activity [29]: 7.7%
- Activity [30]: 39.06%
- pIC50 [31]: 4.92
- Activity [32]: 14.81%
- pIC50 [33]: 5.22
- Activity [34]: 80.05%
- Activity [35]: 34.35%
- Activity [36]: 2.3%
- Activity [37]: 27.21%
- pIC50 [38]: 4.90
